Assay outcomes deposited in PubChem BioAssay by Broad Institute.
A selection: hits, their analogues and other compounds. The true share with any hit is near 1.4%.
Vif inh: HIV Vif self-association inhibitors, primary screen, imaging, HEK293T, single point. HEK293T cells, Vif self-association by quenched fluorescence, 24 h. inhibition, % at 7.49 µM. actives 0.35% (n = 340,000); in the data active means inhibition above about 50%, passing the limit was not always enough
PvdQ inh: P. aeruginosa PvdQ acylase inhibitors, primary screen, biochemical, fluorescence, plate reader and imaging, single point; PvdQ acylase [Pseudomonas aeruginosa LESB58]; purified PvdQ acylase; inhibition, % at 10 µM; actives 0.063% (n = 340,000); AID 488965, 2010; in the data active means inhibition above about 30%, passing the limit was not always enough
CAL PDZ FP-1: CAL PDZ peptide-binding inhibitors, primary screen, biochemical, fluorescence polarization, Cer-tagged CAL PDZ, HTS; Golgi-associated PDZ and coiled-coil motif-containing protein (Homo sapiens), Q9HD26; purified CAL PDZ, TMR-peptide fluorescence polarization, 1 h; inhibition, % at 20 µM; actives 0.02% (n = 330,000);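 active means highest replicate inhibition of at least 40%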
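Test system: purified CerCALP PDZ construct; Compound dosing: one concentration, 20 µM compound; Also added: TMR-labelled reporter peptide T*-PRC34 bound in PDZ groove; Read-out: inhibition from polarization loss; Controls: unlabelled peptide and DMSO controls; Signal: FP readout, S and P plane fluorescence; Incubation: 1 h at RT.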
CAL PDZ FP-2: untagged CAL PDZ binding inhibitors, primary screen, biochemical, fluorescence polarization, HTS. inhibition, % at 24.9 µM. purified CAL PDZ, TMR-peptide fluorescence polarization, 1 h. actives 0.92% (n = 300,000);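 active means mean inhibition of at least 30% with at least half of replicates also reaching 30%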
CDK5 p35 inh: inhibitors of human CDK5/p35 kinase, primary screen, biochemical, single concentration; Cyclin-dependent kinase 5 (Homo sapiens) + Cyclin-dependent kinase 5 activator 1 (Homo …; Recombinant CDK5/p35, ADP-Glo luminescence, 60 min; inhibition, % at 10 µM; actives 0.01% (n = 330,000); AID 488839, 2010;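 active means highest replicate inhibition of at least 50% and at least 75% of replicates reaching 50%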
Target sequence (Q00535 whole entry, looked up): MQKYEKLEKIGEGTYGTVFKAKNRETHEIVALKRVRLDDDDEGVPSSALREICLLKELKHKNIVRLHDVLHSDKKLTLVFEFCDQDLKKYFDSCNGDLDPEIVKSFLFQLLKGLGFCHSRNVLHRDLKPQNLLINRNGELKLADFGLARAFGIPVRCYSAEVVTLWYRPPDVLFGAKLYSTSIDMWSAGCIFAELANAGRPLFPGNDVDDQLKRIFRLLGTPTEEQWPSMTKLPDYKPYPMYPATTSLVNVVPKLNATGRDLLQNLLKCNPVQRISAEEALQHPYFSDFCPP
Target sequence (Q15078 whole entry, looked up): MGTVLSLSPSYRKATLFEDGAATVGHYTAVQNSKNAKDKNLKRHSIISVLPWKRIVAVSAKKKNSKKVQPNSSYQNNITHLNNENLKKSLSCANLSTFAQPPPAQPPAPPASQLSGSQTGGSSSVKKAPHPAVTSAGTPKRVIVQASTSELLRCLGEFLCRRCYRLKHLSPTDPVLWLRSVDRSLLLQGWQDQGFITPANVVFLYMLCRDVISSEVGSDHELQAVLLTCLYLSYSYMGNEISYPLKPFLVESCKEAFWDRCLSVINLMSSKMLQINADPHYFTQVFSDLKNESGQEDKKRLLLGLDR
N-glyco inh: increase of ERlucT glycosylation luciferase signal, primary screen, N-linked glycosylation inhibitor project, D54 ERlucT cells, luminescence, set 2; reporter increase, % at 12.5 µM; D54 ERlucT glycosylation luciferase reporter, 24 h; percent of 100 nM tunicamycin response; actives 0.23% (n = 360,000); AID 588692, 2011;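 active means mean luciferase reporter signal, scaled so untreated is 0 and the glycosylation-blocking control 100, at or above a set limit in every replicate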;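 further: luciferase carries N-glycosylation sites so blocking glycosylation raises the light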
Numbers stand for hits; n = inactive; x = no result shown; + = active, no number; ! = not confirmed by another sample.

SMILES | Vif inh | PvdQ inh | CAL PDZ FP-1 | CAL PDZ FP-2 | CDK5 p35 inh | N-glyco inh
Cn1nc(C(=O)NC2CCCCC2)c2c1-c1ccccc1SC2 | n | n | n | n | n | n
COc1ccc(C2=CC(=O)CC(c3ccc(OC)cc3)C2)cc1 (stereo unspecified) | n | n | n | n | n | n
CCS(=O)(=O)N1CCC(C(=O)NCCCN2CCN(c3ccccc3F)CC2)CC1 | n | n | n | n | n | n
CC(C)c1ccc(NC2CCCN(C(=O)c3ccnn3C)C2)cc1 (stereo unspecified) | n | n | n | 55.3 | n | n
Cc1ccccc1Oc1nc2ccccn2c(=O)c1/C=C(\C#N)C(=O)Nc1c(C)n(C)n(-c2ccccc2)c1=O | n | n | n | n | n | n
COc1cccc(OC)c1C(=O)NNC(=O)c1ccc(F)cc1 | n | n | n | 68 | n | n
COCCn1c(SCc2ccc(OC)c(F)c2)nc2ccccc2c1=O | n | n | n | x | n | n
COc1ccc(-n2c(C)c(C(C)=O)c3cc(OCC(N)=O)ccc32)cc1 | n | n | n | 38 | n | n
COCCOC(=O)C1=C(C)NC2=C(C(=O)CC(C)(C)C2)C1c1cccnc1 (stereo unspecified) | n | n | n | n | n | n
CN(C)c1cccc(C(=O)NC2CCCc3ccccc32)c1 (stereo unspecified) | n | n | n | 59 | n | n
Cc1cc(C)c(S(=O)(=O)N(C)CC(=O)N2CCCC2)c(C)c1 | n | x | x | x | x | 34
CC(=O)n1nc(-c2ccccc2)nc1NCc1cccs1 | n | n | n | 71.6 | n | n
Cc1cc(C(=O)Nc2c(F)c(F)c(F)c(F)c2F)n(-c2ccccc2)n1 | 72.9 | n | n | n | n | n
Cn1c(N)c(C(=O)CSc2nnc(-c3c[nH]c4ccccc34)n2C2CC2)c(=O)[nH]c1=O | n | n | n | n | n | n
COc1cc2nc(NC(=O)c3ccccc3)sc(=O)c2cc1OC | n | n | n | n | n | 41.4
CCN1CC=C2C(C1)C(c1ccc(Cl)s1)C(C#N)=C(N)C2(C#N)C#N (stereo unspecified) | 87.2 | n | n | n | n | n
CCc1ccccc1N(CC(=O)NCCc1ccccc1)C(=O)CCC(=O)Nc1ccccn1 | n | n | n | 65 | n | n
CN(C(=O)COC(=O)c1ccc(S(=O)(=O)N2CCOCC2)cc1)c1ccccc1 | n | n | n | 44.8 | n | n
CC1(C)CN(c2ccccc2)C(=O)[C@H]1CC(=O)Nc1ccccc1 | n | x | x | x | x | n
CN(C)/C=C1\C=C2C(=O)c3ccccc3N2C1=O | x | n | n | 55.6 | n | n
O=C(CNS(=O)(=O)c1ccc([N+](=O)[O-])cc1)N/N=C/c1ccc(O)cc1O | n | n | x | 34.5 | n | n
C[C@@]12C(=O)Nc3ccc(Br)cc3C(=O)N1[C@H]1c3cc(Cl)ccc3OC[C@@H]1[C@@H]2c1ccccc1 | n | n | n | n | n | n
Cc1ccc2c(c1)[C@H]1[C@H](CO2)[C@H](c2ccccc2)[C@]2(C)C(=O)Nc3ccccc3C(=O)N12 | n | n | n | n | n | n
Cc1ccccc1C(=O)Nc1ccc(C(=O)N/N=C/c2ccc(O)cc2)cc1 | 70 | n | n | n | n | n
O=S(=O)(c1ccc2c(c1)CCCN2)N1CCCCC1 | n | n | n | n | n | n
SMILES | Vif inh | PvdQ inh | CAL PDZ FP-1 | CAL PDZ FP-2 | CDK5 p35 inh | N-glyco inh
Cc1ccc(-c2ccc(S(=O)(=O)NCc3ccco3)cc2)cc1 | n | n | n | + | n | n
COc1ccccc1NCCC(=O)OCC(=O)Nc1ccccc1Cl | n | n | n | n | n | n
CC(C)N1CCc2c(sc(NC(=O)c3cc4cc([N+](=O)[O-])ccc4s3)c2C(N)=O)C1 | 80 | n | n | n | n | n
CCOc1cc(C(=S)N2CCN(C)CC2)ccc1OCC(=O)N1CCOCC1 | n | n | n | 31 | n | n
N#CC1C(=O)NC(c2ccccc2)=CC1c1ccccc1 (stereo unspecified) | n | n | n | 110.1 | n | n
CCN(C[C@H]1N[C@@](C)(C(=O)OC)[C@H]2C(=O)N(Cc3ccccc3)C(=O)[C@@H]12)C(=O)Nc1ccc(F)cc1 | n | n | n | n | n | n
O=C(CN1CCC(n2nnc3cc(C(F)(F)F)ccc32)CC1)Nc1ccc2c(c1)CCC2 | n | n | n | n | n | n
COC(=O)N/N=C/c1cccs1 | n | n | n | n | n | n
O=C(O)C1CCCN1c1nc(-c2ccc(Cl)c(Cl)c2)cc(C(F)(F)F)n1 (stereo unspecified) | n | n | n | 91 | n | n
COc1ccc(Cl)cc1NC(=O)NCC1CCN(Cc2cc(C)ccc2C)CC1 | n | n | n | n | n | n
Cc1nn(C)c(C)c1C(C)NC(=O)c1cc(COc2ccc(F)c(F)c2)on1 (stereo unspecified) | n | n | n | 40.2 | n | n
CN(C(=O)c1cc(COc2ccc(F)c(F)c2)on1)C1CCOC1 (stereo unspecified) | n | n | n | n | n | n
CCOC(=O)N1CCC(N2C(=O)c3ccccc3C2Nc2ccc(S(=O)(=O)N(CC)CC)cc2)CC1 (stereo unspecified) | n | n | n | 67 | n | n
O=C(CN(Cc1ccccc1)C(=O)CNS(=O)(=O)c1ccccc1)NCC1CCCO1 (stereo unspecified) | n | n | n | n | n | n
Cc1ccccc1Nc1nc(N)nc(CCl)n1 | 104.1 | n | n | x | n | n
COc1ccc(OC)c(NC(=O)C2CC(C)=C(C)CC2C(=O)O)c1 (stereo unspecified) | n | n | n | 42.7 | n | n
O=C(O)c1ccc(-c2ccccn2)s1 | n | n | n | n | n | n
COc1ccc(OC)c(C2C3=C(COC3=O)Nc3cc4c(cc32)OCO4)c1 (stereo unspecified) | 71.6 | n | n | x | n | n
COc1cc(C(=O)NCCNC(=O)C2CCCNC2=O)cc(OC)c1OC (stereo unspecified) | n | n | n | 40 | n | n
COc1ccc2sc3cccc(NCCN(C)C)c3c(=O)c2c1 | n | x | x | x | x | 139.7
Nc1nonc1C(=O)NCCNCc1ccccc1OCc1ccccc1F | n | n | n | 74 | n | n
CSc1ccccc1NC(=O)CN1CCN(c2ccccn2)CC1 | n | n | x | n | n | n
COc1ccc(OC)c(NP2(=O)OCC(C)([N+](=O)[O-])CO2)c1 (stereo unspecified) | n | n | n | n | n | n
Cc1ccc(NC(=O)CSCC(=O)N2CCN(C(=O)c3ccco3)CC2)cc1 | n | n | n | n | n | n
CC1(c2ccc3c(c2)OCO3)NC(=O)N(CC(=O)Nc2ccccc2[N+](=O)[O-])C1=O (stereo unspecified) | n | n | n | 46 | n | n
COc1cc(/C=N/NC(=O)c2cc(-c3cccn3C)n[nH]2)cc(OC)c1OC | n | n | n | n | n | 68
